Laboratory results from ChEMBL document CHEMBL1926653, “Synthesis and binding assays of novel 3,3-dimethylpiperidine derivatives with various lipophilicities as σ₁ receptor ligands” (Bioorg Med Chem, 2011).

Assays:
[1] = Displacement of [3H]DTG from sigma 2 receptor in rat liver membranes; assay type: cell membranes, Membrane; settings: read-out: Ki(app)
Summary of the method: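 Sigma-2 site labelled with [3H]-DTG at 30 Ci/mmol, following Matsumoto et al. Curves used 6–9 concentrations of test drug, repeated in two or three experiments with duplicate samples. IC50 (50% inhibition of specific binding) and apparent Ki were obtained by nonlinear curve fitting.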

[2] = target: Sigma non-opioid intracellular receptor 1 (Cavia porcellus, UniProt Q60492); test: Displacement of [3H]-(+)-pentazocine from sigma1 receptor in guinea pig brain membranes without cerebellum; assay type: cell membranes, Membrane; settings: read-out: Ki(app)
Sequence of Sigma non-opioid intracellular receptor 1 (Cavia porcellus, UniProt Q60492) (Q60492 whole entry): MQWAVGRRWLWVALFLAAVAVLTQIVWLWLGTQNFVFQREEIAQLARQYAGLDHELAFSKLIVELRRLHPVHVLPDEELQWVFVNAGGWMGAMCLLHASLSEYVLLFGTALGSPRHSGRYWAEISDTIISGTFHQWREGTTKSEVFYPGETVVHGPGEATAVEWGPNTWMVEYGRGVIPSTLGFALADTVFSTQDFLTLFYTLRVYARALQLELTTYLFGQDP

[3] = target: T1, 3-beta-hydroxysteroid-Delta(8),Delta(7)-isomerase (Cavia porcellus, UniProt Q60490); test: Displacement of [3H]-emopamil from delta(8)-delta(7) sterol isomerase in guinea pig liver membranes; assay type: cell membranes, Membrane; settings: read-out: Ki(app)
T1 sequence (Q60490 whole entry): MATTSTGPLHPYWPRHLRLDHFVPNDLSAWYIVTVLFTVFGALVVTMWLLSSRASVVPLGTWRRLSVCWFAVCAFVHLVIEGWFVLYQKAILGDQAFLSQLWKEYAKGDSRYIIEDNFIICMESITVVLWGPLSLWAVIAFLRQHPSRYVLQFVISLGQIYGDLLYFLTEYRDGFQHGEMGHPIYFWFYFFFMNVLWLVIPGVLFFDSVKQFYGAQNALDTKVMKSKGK
Summary of the method: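 Assay followed Moebius et al. Inhibition curves used 6–9 drug concentrations over two or three experiments run in duplicate. IC50 is the concentration giving 50% loss of specific radioligand binding. Apparent Ki came from nonlinear curve fitting.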

[4] = Selectivity ratio of Ki for sigma 2 receptor in rat liver membranes to Ki for sigma 1 receptor in guinea pig brain membranes; assay type: cell membranes; settings: Membrane
[5] = target: Sigma non-opioid intracellular receptor 1 (Rattus norvegicus, UniProt Q9R0C9); test: Binding affinity to sigma1 receptor in rat brain membranes; assay type: cell membranes
Sequence of Sigma non-opioid intracellular receptor 1 (Rattus norvegicus, UniProt Q9R0C9) (Q9R0C9 whole entry): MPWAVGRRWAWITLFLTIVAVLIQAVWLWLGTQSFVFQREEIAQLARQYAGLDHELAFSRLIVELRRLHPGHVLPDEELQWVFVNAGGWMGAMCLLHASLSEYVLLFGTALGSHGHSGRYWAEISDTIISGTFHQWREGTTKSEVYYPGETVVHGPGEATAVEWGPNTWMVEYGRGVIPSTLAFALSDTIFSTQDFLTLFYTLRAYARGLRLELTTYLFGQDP
Summary of the method: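 Radioligand displacement binding. IC50 is the concentration inhibiting 50% of specific radioligand binding, from 6–9 concentrations of the test drug, run in two or three experiments with duplicate samples. Apparent Ki came from nonlinear curve fitting. Compounds were tested as hydrochloride salts, or as free bases in some cases.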

[6] = target: Sigma non-opioid intracellular receptor 1 (Cavia porcellus) (UniProt Q60492); test: Displacement of [3H]-(+)-pentazocine from sigma 1 receptor in guinea pig brain membranes at 10^-10 M; assay type: cell membranes; settings: Membrane
Sequence of Sigma non-opioid intracellular receptor 1 (Cavia porcellus) (Q60492 whole entry): as the sequence (Q60492 whole entry) above

Structure (SMILES)	Ki [1]	Ki [2]	Ki [3]	Ratio Ki [4]	Ki [5]	inhibition [6]
CC1(C)CCCN(CCNc2nc3c(s2)C(=O)CCC3)C1	> 10000 nM	> 10000 nM	> 10000 nM			
CC1(C)CCCN(CCCn2nnc3ccccc32)C1	1990 nM	339 nM		5.6		
CC1(C)CCCN(CCCc2c[nH]c3ccccc23)C1	110 nM	41.6 nM		2.6		
CC1(C)CCCN(Cc2cc3ccccc3o2)C1	1810 nM	3690 nM		0.4		
CC1(C)CCCN(CCCc2cccc3sccc23)C1	63.6 nM	52 nM	0.9 nM	1.2		
CC1(C)CCCN(CC(=O)Nc2nc3c(s2)C(=O)CCC3)C1	> 10000 nM	> 10000 nM	> 10000 nM			
CC1(C)CCCN(CCNc2nccs2)C1	3330 nM	459 nM	1400 nM	7.2		
CC1(C)CCCN(CCCc2cccc3occc23)C1	42.3 nM	63.5 nM	1.1 nM	0.7		
Cc1ccccc1NC(=N)Nc1ccccc1C [DITOLYLGUANIDINE]	34.3 nM					
CC(C(O)c1ccc(O)cc1)N1CCC(Cc2ccccc2)CC1 (racemic) [IFENPRODIL]			15 nM			
CC1(C)CCCN(CCCCN2CCCC(C)(C)C2)C1	414 nM	14.1 nM	213 nM	29		
CC1(C)CCCN(CCNc2nc3ccccc3s2)C1	742 nM	566 nM	115 nM	1.3		
CC1(C)CCCN(CCCCC2CCCCC2)C1	19.6 nM	1.02 nM	3.8 nM	19		
CC1(C)CCCN(CCCn2ccc3ccccc32)C1	194 nM	50.9 nM		3.8		

Next, values leading:

Ki [1]	Ki [2]	Ki [3]	Ratio Ki [4]	Ki [5]	inhibition [6]	Structure (SMILES)
			180			CC1(C)CCCN(CCCC2CCCc3sccc32)C1 (racemic) [listing 1 of 3 here]
38 nM	0.21 nM	3.07 nM				CC1(C)CCCN(CCCC2CCCc3sccc32)C1 (racemic) [listing 2 of 3 here]
				> 3960 nM		CC1(C)CCCN(CCCC2CCCc3sccc32)C1 (racemic) [listing 3 of 3 here]
37.5 nM	0.38 nM	0.2 nM	101			CC1(C)CCCN(CCCC2CCCCc3ccccc32)C1 (racemic)
65.9 nM	0.14 nM	7.3 nM	471			CC1(C)CCCN(CCCCC2CCCCc3ccccc32)C1 (racemic)
28.1 nM		2.11 nM			78%	CC1(C)CCCN(CCCCCC2CCCc3sccc32)C1 (racemic)
242 nM	1.75 nM	1.54 nM	138			CC1(C)CCCN(CCCCC2CCc3ccccc32)C1 (stereo unspecified)
119 nM	27.1 nM		4.4			CC1(C)CCCN(CCCC2CCCc3[nH]ccc32)C1 (racemic)
247 nM	2.12 nM	0.67 nM	117			COc1cccc2c1CCCC2CCCCN1CCCC(C)(C)C1 (stereo unspecified)
